Reference: ChEMBL document CHEMBL4033712, “Synthesis and biological evaluation of new C-12(α/β)-(N-) sulfamoyl-phenylamino-14-deoxy-andrographolide derivatives as potent anti-cancer agents” (Bioorg Med Chem Lett, 2017)

Assays:
Type in all cases: functional
[1] = tested on: BT-549; test: Anticancer activity against human BT549 cells assessed as cell growth at 10 uM after 48 hrs by sulforhodamine B assay relative to control; conditions: BT-549, 48 h, read-out: Activity
In short: (§1)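 Single-dose NCI-60 panel screen: compound added at 10 µM and the culture incubated 48 h. The end point was read by protein staining with sulforhodamine B. The value is percent growth of treated cells relative to untreated control cells, reported as a mean graph across the panel.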

[2] = tested on: NCI-H322M; test: Anticancer activity against human NCI-H322M cells assessed as cell growth at 10 uM after 48 hrs by sulforhodamine B assay relative to control; conditions: read-out: Activity; in short: as §1
[3] = tested on: OVCAR-4; test: Anticancer activity against human OVCAR4 cells assessed as cell growth at 10 uM after 48 hrs by sulforhodamine B assay relative to control; conditions: OVCAR-4, 48 h, read-out: Activity; in short: as §1
[4] = tested on: SNB-75; test: Anticancer activity against human SNB75 cells assessed as cell growth at 10 uM after 48 hrs by sulforhodamine B assay relative to control; conditions: SNB-75, 48 h, read-out: Activity
In short: (§2)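 NCI-60 single-dose screen: compound added at 10 µM, cultures incubated 48 h. End point by sulforhodamine B protein-binding dye. Value reported as percent growth of treated cells relative to untreated control cells.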

[5] = tested on: SF-295; test: Anticancer activity against human SF295 cells assessed as cell growth at 10 uM after 48 hrs by sulforhodamine B assay relative to control; conditions: SF-295, 48 h, read-out: Activity; in short: as §1
[6] = tested on: K562; test: Anticancer activity against human K562 cells assessed as cell growth at 10 uM after 48 hrs by sulforhodamine B assay relative to control; conditions: K562, 48 h, read-out: Activity; in short: as §1
[7] = tested on: CCRF-CEM; test: Anticancer activity against human CCRF-CEM cells assessed as cell growth at 10 uM after 48 hrs by sulforhodamine B assay relative to control; conditions: read-out: Activity; in short: as §1
[8] = tested on: A549; test: Anticancer activity against human A549/ATCC cells assessed as cell growth at 10 uM after 48 hrs by sulforhodamine B assay relative to control; conditions: A549, 48 h, read-out: Activity; in short: as §1
[9] = tested on: SK-MEL-2; test: Anticancer activity against human SK-MEL-2 cells assessed as cell growth at 10 uM after 48 hrs by sulforhodamine B assay relative to control; conditions: SK-MEL-2, 48 h, read-out: Activity; in short: as §1
[10] = tested on: SW-620; test: Anticancer activity against human SW620 cells assessed as cell growth at 10 uM after 48 hrs by sulforhodamine B assay relative to control; conditions: SW-620, 48 h, read-out: Activity; in short: as §2
[11] = tested on: U-251; test: Anticancer activity against human U251 cells assessed as cell growth at 10 uM after 48 hrs by sulforhodamine B assay relative to control; conditions: U-251, 48 h, read-out: Activity; in short: as §2
[12] = tested on: UO-31; test: Anticancer activity against human UO31 cells assessed as cell growth at 10 uM after 48 hrs by sulforhodamine B assay relative to control; conditions: UO-31, 48 h, read-out: Activity; in short: as §2
[13] = tested on: MOLT-4; test: Anticancer activity against human MOLT4 cells assessed as cell growth at 10 uM after 48 hrs by sulforhodamine B assay relative to control; conditions: MOLT-4, 48 h, read-out: Activity; in short: as §1
[14] = tested on: 786-0; test: Anticancer activity against human 786-0 cells assessed as cell growth at 10 uM after 48 hrs by sulforhodamine B assay relative to control; conditions: 786-0, 48 h, read-out: Activity; in short: as §1
[15] = tested on: SF-268; test: Anticancer activity against human SF268 cells assessed as cell growth at 10 uM after 48 hrs by sulforhodamine B assay relative to control; conditions: SF-268, 48 h, read-out: Activity; in short: as §1
[16] = tested on: EKVX; test: Anticancer activity against human EKVX cells assessed as cell growth at 10 uM after 48 hrs by sulforhodamine B assay relative to control; conditions: read-out: Activity; in short: as §1
[17] = tested on: NCI-H23; test: Anticancer activity against human NCI-H23 cells assessed as cell growth at 10 uM after 48 hrs by sulforhodamine B assay relative to control; conditions: NCI-H23, 48 h, read-out: Activity; in short: as §1
[18] = tested on: CAKI-1; test: Anticancer activity against human Caki1 cells assessed as cell growth at 10 uM after 48 hrs by sulforhodamine B assay relative to control; conditions: CAKI-1, 48 h, read-out: Activity; in short: as §1
[19] = tested on: OVCAR-5; test: Anticancer activity against human OVCAR5 cells assessed as cell growth at 10 uM after 48 hrs by sulforhodamine B assay relative to control; conditions: OVCAR-5, 48 h, read-out: Activity; in short: as §1
[20] = tested on: SR; test: Anticancer activity against human SR cells assessed as cell growth at 10 uM after 48 hrs by sulforhodamine B assay relative to control; conditions: read-out: Activity; in short: as §2
[21] = tested on: Hs-578T; test: Anticancer activity against human Hs 578T cells assessed as cell growth at 10 uM after 48 hrs by sulforhodamine B assay relative to control; conditions: read-out: Activity; in short: as §1
[22] = tested on: SK-OV-3; test: Anticancer activity against human SKOV3 cells assessed as cell growth at 10 uM after 48 hrs by sulforhodamine B assay relative to control; conditions: SK-OV-3, 48 h, read-out: Activity; in short: as §1
[23] = tested on: MDA-MB-231; test: Anticancer activity against human MDA-MB-231 cells assessed as cell growth at 10 uM after 48 hrs by sulforhodamine B assay relative to control; conditions: MDA-MB-231, 48 h, read-out: Activity; in short: as §1
[24] = tested on: SN12C; test: Anticancer activity against human SN12C cells assessed as cell growth at 10 uM after 48 hrs by sulforhodamine B assay relative to control; conditions: read-out: Activity; in short: as §1
[25] = tested on: HCC 2998; test: Anticancer activity against human HCC2998 cells assessed as cell growth at 10 uM after 48 hrs by sulforhodamine B assay relative to control; conditions: HCC 2998, 48 h, read-out: Activity; in short: as §1
[26] = tested on: MDA-MB-468; test: Anticancer activity against human MDA-MB-468 cells assessed as cell growth at 10 uM after 48 hrs by sulforhodamine B assay relative to control; conditions: MDA-MB-468, 48 h, read-out: Activity; in short: as §1
[27] = tested on: PC-3; test: Anticancer activity against human PC3 cells assessed as cell growth at 10 uM after 48 hrs by sulforhodamine B assay relative to control; conditions: PC-3, 48 h, read-out: Activity; in short: as §1
[28] = tested on: LOX IMVI; test: Anticancer activity against human LOXIMVI cells assessed as cell growth at 10 uM after 48 hrs by sulforhodamine B assay relative to control; conditions: read-out: Activity; in short: as §1
[29] = tested on: KM12; test: Anticancer activity against human KM12 cells assessed as cell growth at 10 uM after 48 hrs by sulforhodamine B assay relative to control; conditions: KM12, 48 h, read-out: Activity; in short: as §1
[30] = tested on: HCT-15; test: Anticancer activity against human HCT15 cells assessed as cell growth at 10 uM after 48 hrs by sulforhodamine B assay relative to control; conditions: HCT-15, 48 h, read-out: Activity; in short: as §1
[31] = tested on: SK-MEL-28; test: Anticancer activity against human SK-MEL-28 cells assessed as cell growth at 10 uM after 48 hrs by sulforhodamine B assay relative to control; conditions: SK-MEL-28, 48 h, read-out: Activity; in short: as §1
[32] = tested on: MCF7; test: Anticancer activity against human MCF7 cells assessed as cell growth at 10 uM after 48 hrs by sulforhodamine B assay relative to control; conditions: MCF7, 48 h, read-out: Activity; in short: as §1

Structure (SMILES) | growth at 10 µM [1] [%] | growth at 10 µM [2] [%] | growth at 10 µM [3] [%] | growth at 10 µM [4] [%] | growth at 10 µM [5] [%] | growth at 10 µM [6] [%] | growth at 10 µM [7] [%] | growth at 10 µM [8] [%] | growth at 10 µM [9] [%] | growth at 10 µM [10] [%] | growth at 10 µM [11] [%] | growth at 10 µM [12] [%] | growth at 10 µM [13] [%] | growth at 10 µM [14] [%] | growth at 10 µM [15] [%] | growth at 10 µM [16] [%] | growth at 10 µM [17] [%] | growth at 10 µM [18] [%] | growth at 10 µM [19] [%] | growth at 10 µM [20] [%] | other results
C=C1CC[C@@H]2[C@](C)(COC(C)=O)[C@H](OC(C)=O)CC[C@@]2(C)[C@H]1CC(Nc1ccc(S(=O)(=O)Nc2nccs2)cc1)C1=CCOC1=O (some centres undefined) | -23.5 | 59.9 | 38 | 28.3 | 73 | 3.4 | -27.7 | 43.7 | 28.4 | -72.7 | 4.21 | 13.5 | -4.45 | 6.27 | 21.3 | 73.4 | 38.1 | 55.9 | 7.82 | -5.84 | growth at 10 µM [21]: 51.9%; growth at 10 µM [22]: 79.9%; growth at 10 µM [23]: 5.69%; growth at 10 µM [24]: 15.6%; growth at 10 µM [25]: 54.2%; growth at 10 µM [26]: -59.9%; growth at 10 µM [27]: 21.8%; growth at 10 µM [28]: -88.3%; growth at 10 µM [29]: -0.89%; growth at 10 µM [30]: -39.2%; growth at 10 µM [31]: -16.3%; growth at 10 µM [32]: -21.3%
C=C1CC[C@@H]2[C@](C)(COC(C)=O)[C@H](OC(C)=O)CC[C@@]2(C)[C@H]1CC(Nc1ccc(S(=O)(=O)Nc2ncccn2)cc1)C1=CCOC1=O (some centres undefined) | -32 | 50.9 | 42.7 | 25.6 | 68 | 4.6 | -26.2 | 44.7 | 41.9 | -70 | -19 | -17.9 | -8.69 | -10.1 | 18.3 | 68.3 | 29.6 | 50.2 | -1.98 | -4.43 | growth at 10 µM [21]: 51.2%; growth at 10 µM [22]: 84.7%; growth at 10 µM [23]: -1.01%; growth at 10 µM [24]: 7.64%; growth at 10 µM [25]: 32%; growth at 10 µM [26]: -54%; growth at 10 µM [27]: 15.1%; growth at 10 µM [28]: -79.8%; growth at 10 µM [29]: -13.2%; growth at 10 µM [30]: -51.4%; growth at 10 µM [31]: -17.7%; growth at 10 µM [32]: -19.6%
